This note sets out measurements from article PMC3760280 (Structure (London, England : 1993), 2013).

One test has as its target GST-TopBP1 BRCT5 (Homo sapiens, UniProt Q92547). In words: Fluorescence polarization. Type of test: binding. The method, boiled down:
(§1)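 Human TopBP1 GST fusions of BRCT4/5 (549–746) or BRCT5 (641–746), wild type or point mutants, were expressed in E. coli BL21-Gold and glutathione-affinity purified. Plates sat 15 min at room temperature, then FP was read at ex 485/em 538 nm. Kd was curve-fitted and averaged over ≥3 independent titrations.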

In a further test the target is GST-TopBP1 BRCT4/5 (Homo sapiens, UniProt Q92547). In words: Fluorescence polarization. It is filed as binding. The method, boiled down:
as §1

Test [1] has as its target GST-BRCT5 R681E/K682E (TopBP1) (Homo sapiens, UniProt Q92547, K682E/R681E). In words: Fluorescence polarization. Type of test: binding. The method, boiled down: as §1
For the next test, the target named is GST-BRCT5 K704A (TopBP1) (Homo sapiens, UniProt Q92547, K704A). In words: Fluorescence polarization. Type of test: binding. Summed up:
as §1

The target in test [2] is T1, FITC-labeled MDC1 consensus SDT di-phospho-peptide FITC-GFIDpSDpTDVEEE-NH2.
T1 peptide: {FITC}-GFID[pS]D[pT]DVEEE-NH2
Description: fluorescence polarisation.

For test [3], the target named is T2, FITC-labeled MDC1 SDT di-phospho-peptide with +2 Val to Asp, FITC-GFIDpSDpTDDEEE-NH2.
T2 chain: GFIDSDTDDEEE
Description: fluorescence polarisation.

Test [4] has as its target T3, FITC-labeled MDC1 consensus SDT di-phospho-peptide FITC-GFIDpSDpTDVEEE-NH2.
T3 chain: GFIDSDTDVEEE
Description: fluorescence polarisation.

Test [5] addresses T4, FITC-labeled non-phosphorylated MDC1 consensus SDT peptide FITC-…-NH2.
T4 chain: GFIDSDTDVEEE
Description: fluorescence polarisation.

Test [6] has as its target T5, FITC-labeled pSer MDC1 consensus SDT peptide FITC-GFIDpSDTDVEEE-NH2.
T5 chain: GFIDSDTDVEEE
In words: fluorescence polarisation.

Test [7] concerns the target T6, FITC-labeled pThr MDC1 consensus SDT peptide FITC-GFIDSDpTDVEEE-NH2.
T6 chain: GFIDSDTDVEEE
Description: fluorescence polarisation.

Like-named read-outs stand apart in the source and are kept apart here. Square brackets hold non-standard residues; d marks the D form. Peptide text beside a SMILES is read from it. * marks the point of attachment. FITC = O=C1OC2(c3ccc(O)cc3Oc3cc(O)ccc32)c2ccc(NC(=S)*)cc21; pT = C[C@@H](OP(=O)(O)O)[C@H](N)C(=O)O; pS = N[C@@H](COP(=O)(O)O)C(=O)O

GST-BRCT5 K704A (TopBP1), sequence (Q92547 641-746 K704A): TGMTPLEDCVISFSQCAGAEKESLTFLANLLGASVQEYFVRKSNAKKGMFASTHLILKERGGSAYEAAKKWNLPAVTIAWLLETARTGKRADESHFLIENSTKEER
GST-BRCT5 R681E/K682E (TopBP1), sequence (Q92547 641-746 R681E/K682E): as the sequence (Q92547 641-746 K704A) above, with R41E, K42E, A64K counted along it

Regarding `CC[C@H](C)[C@H](NC(=O)[C@H](Cc1ccccc1)NC(=O)CNC(=S)Nc1ccc2c(c1)C(=O)OC21c2ccc(O)cc2Oc2cc(O)ccc21)C(=O)N[C@@H](CC(=O)O)C(=O)N[C@@H](COP(=O)(O)O)C(=O)N[C@@H](CC(=O)O)C(=O)N[C@H](C(=O)N[C@@H](CC(=O)O)C(=O)N[C@@H](CC(=O)O)C(=O)N[C@@H](CCC(=O)O)C(=O)N[C@@H](CCC(=O)O)C(=O)N[C@@H](CCC(=O)O)C(N)=O)[C@@H](C)OP(=O)(O)O` [FITC-GFIDpSDpTDDEEE-NH2] ({FITC}-GFID[pS]D[pT]DDEEE-NH2), binding at GST-TopBP1 BRCT5 was characterised by a dissociation constant (Kd) of 24 ± 3 µM.
For the molecule `CC[C@H](C)[C@H](NC(=O)[C@H](Cc1ccccc1)NC(=O)CNC(=S)Nc1ccc2c(c1)C(=O)OC21c2ccc(O)cc2Oc2cc(O)ccc21)C(=O)N[C@@H](CC(=O)O)C(=O)N[C@@H](CO)C(=O)N[C@@H](CC(=O)O)C(=O)N[C@H](C(=O)N[C@@H](CC(=O)O)C(=O)N[C@H](C(=O)N[C@@H](CCC(=O)O)C(=O)N[C@@H](CCC(=O)O)C(=O)N[C@@H](CCC(=O)O)C(N)=O)C(C)C)[C@@H](C)OP(=O)(O)O` [FITC-GFIDSDpTDVEEE-NH2] ({FITC}-GFIDSD[pT]DVEEE-NH2), the Kd at GST-TopBP1 BRCT5 came to 98 ± 9 µM.
`CC[C@H](C)[C@H](NC(=O)[C@H](Cc1ccccc1)NC(=O)CNC(=S)Nc1ccc2c(c1)C(=O)OC21c2ccc(O)cc2Oc2cc(O)ccc21)C(=O)N[C@@H](CC(=O)O)C(=O)N[C@@H](COP(=O)(O)O)C(=O)N[C@@H](CC(=O)O)C(=O)N[C@H](C(=O)N[C@@H](CC(=O)O)C(=O)N[C@H](C(=O)N[C@@H](CCC(=O)O)C(=O)N[C@@H](CCC(=O)O)C(=O)N[C@@H](CCC(=O)O)C(N)=O)C(C)C)[C@@H](C)O` [FITC-GFIDpSDTDVEEE-NH2] ({FITC}-GFID[pS]DTDVEEE-NH2) came in with a Kd on GST-TopBP1 BRCT5 of 105 ± 9 µM.
Regarding `CC[C@H](C)[C@H](NC(=O)[C@H](Cc1ccccc1)NC(=O)CNC(=S)Nc1ccc2c(c1)C(=O)OC21c2ccc(O)cc2Oc2cc(O)ccc21)C(=O)N[C@@H](CC(=O)O)C(=O)N[C@@H](COP(=O)(O)O)C(=O)N[C@@H](CC(=O)O)C(=O)N[C@H](C(=O)N[C@@H](CC(=O)O)C(=O)N[C@H](C(=O)N[C@@H](CCC(=O)O)C(=O)N[C@@H](CCC(=O)O)C(=O)N[C@@H](CCC(=O)O)C(N)=O)C(C)C)[C@@H](C)OP(=O)(O)O` [FITC-GFIDpSDpTDVEEE-NH2] ({FITC}-GFID[pS]D[pT]DVEEE-NH2), the equilibrium dissociation constant (Kd) came out at 28 ± 4 µM on GST-TopBP1 BRCT5, 27 ± 4 µM on GST-TopBP1 BRCT4/5, 280 ± 60 µM in [1] and 210 ± 50 µM on GST-BRCT5 K704A (TopBP1).
In turn, `CC[C@H](C)[C@H](NC(=O)[C@H](Cc1ccccc1)NC(=O)CNC(=S)Nc1ccc2c(c1)C(=O)OC21c2ccc(O)cc2Oc2cc(O)ccc21)C(=O)N[C@@H](CC(=O)O)C(=O)N[C@@H](CO)C(=O)N[C@@H](CC(=O)O)C(=O)N[C@H](C(=O)N[C@@H](CC(=O)O)C(=O)N[C@H](C(=O)N[C@@H](CCC(=O)O)C(=O)N[C@@H](CCC(=O)O)C(=O)N[C@@H](CCC(=O)O)C(N)=O)C(C)C)[C@@H](C)O` [FITC-GFIDSDTDVEEE-NH2] ({FITC}-GFIDSDTDVEEE-NH2) registered a Kd at GST-TopBP1 BRCT5 of 310 ± 70 µM.

B1: GST-TopBP1 BRCT4/5 (549-746) (domain or fragment)
chain: EEGLFSQKSFLVLGFSNENESNIANIIKENAGKIMSLLSRTVADYAVVPLLGCEVEATVGEVVTNTWLVTCIDYQTLFDPKSNPLFTPVPVMTGMTPLEDCVISFSQCAGAEKESLTFLANLLGASVQEYFVRKSNAKKGMFASTHLILKERGGSKYEAAKKWNLPAVTIAWLLETARTGKRADESHFLIENSTKEER
As for B1, the Kd in test [2] turned out to be 27 ± 4 µM.

B2: GST-TopBP1 BRCT5 (641-746), Q92547 641-746 (domain or fragment)
chain: TGMTPLEDCVISFSQCAGAEKESLTFLANLLGASVQEYFVRKSNAKKGMFASTHLILKERGGSKYEAAKKWNLPAVTIAWLLETARTGKRADESHFLIENSTKEER
modifications: not checked
For the molecule B2, the Kd in [3] worked out at 24 µM; in [4] it was 28 µM; in test [5], 310 µM; in test [6], 105 µM; in [7] it was 98 µM.
